Data published in ChEMBL document CHEMBL4390639, “Design, Synthesis, and Biological Evaluation of Novel Allosteric Protein Disulfide Isomerase Inhibitors” (J Med Chem, 2019).
Blank lines part the entries; values can stand above or below the compound they belong to. Activity calls are given as the source filed them. No cut-off for these calls is given here.

Experiments:
[1] = target: T1, Protein disulfide-isomerase (Homo sapiens, UniProt P07237); assay: Inhibition of recombinant human N-terminal His-tagged PDI expressed in Escherichia coli BL21 (DE3) pLysS assessed as reduction in enzyme-mediated bovine insulin aggregation
Target sequence in this assay (P07237 whole entry): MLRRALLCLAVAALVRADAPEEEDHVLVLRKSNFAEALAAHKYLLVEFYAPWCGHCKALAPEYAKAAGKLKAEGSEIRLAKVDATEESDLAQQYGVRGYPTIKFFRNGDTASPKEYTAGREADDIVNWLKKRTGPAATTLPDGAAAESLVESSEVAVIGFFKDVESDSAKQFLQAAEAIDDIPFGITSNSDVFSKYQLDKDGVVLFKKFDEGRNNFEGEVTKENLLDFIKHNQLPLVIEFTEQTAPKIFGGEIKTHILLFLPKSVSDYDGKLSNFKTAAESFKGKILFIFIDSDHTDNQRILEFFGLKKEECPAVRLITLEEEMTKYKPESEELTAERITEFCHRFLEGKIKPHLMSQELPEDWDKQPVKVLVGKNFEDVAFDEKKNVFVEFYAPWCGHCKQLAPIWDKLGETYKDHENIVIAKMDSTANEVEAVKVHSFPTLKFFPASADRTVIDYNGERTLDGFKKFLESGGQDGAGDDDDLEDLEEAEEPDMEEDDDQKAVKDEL

U-87 MG [2] = assay: Inhibition of colony formation in human U87MG cells […] by crystal violet staining based assay; assay type: functional, cell-based; conditions: U-87MG ATCC
Summary of the method: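 Clonogenicity: U87MG cells seeded at 200 cells/well, left overnight, treated 24 h, then medium replaced and cells grown ten days. Stained 30 min with crystal violet, washed, imaged; normalized well intensity from three independent experiments.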

[3] = target: T1, Protein disulfide-isomerase; assay: Binding affinity to recombinant human N-terminal His-tagged PDI expressed in Escherichia coli BL21 (DE3) pLysS assessed as change in melting temperature at 100 uM by ROX dye based thermal shift assay
Summary of the method: (§1)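 Purified wild-type, C53S/C397S or H256A PDI at 0.5 mg/mL in 50 mM Tris, pH 7.0, with or without 100 μM compound, was mixed with ROX dye in a 20 µL well. DMSO (5% in buffer) was the control. Samples were heated 25–99 °C at 1 °C/min, and the Boltzmann melting temperature shift versus DMSO was reported. Mean ± SD of three experiments.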
Target sequence in this assay (P07237 18-508 limits assumed): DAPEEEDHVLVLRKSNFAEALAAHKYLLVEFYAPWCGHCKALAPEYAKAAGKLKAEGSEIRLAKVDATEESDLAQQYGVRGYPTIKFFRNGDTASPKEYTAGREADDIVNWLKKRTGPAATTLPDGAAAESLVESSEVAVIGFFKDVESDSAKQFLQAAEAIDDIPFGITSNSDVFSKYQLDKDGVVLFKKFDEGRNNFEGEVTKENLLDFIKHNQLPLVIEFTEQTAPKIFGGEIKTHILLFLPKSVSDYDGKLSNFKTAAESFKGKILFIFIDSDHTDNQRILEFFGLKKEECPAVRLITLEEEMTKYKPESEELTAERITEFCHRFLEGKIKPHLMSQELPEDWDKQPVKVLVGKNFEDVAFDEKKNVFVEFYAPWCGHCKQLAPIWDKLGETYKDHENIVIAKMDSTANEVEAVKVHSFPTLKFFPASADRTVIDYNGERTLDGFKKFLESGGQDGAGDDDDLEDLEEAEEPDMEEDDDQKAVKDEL

[4] = target: Eukaryotic translation initiation factor 2 subunit 1 (Homo sapiens) (UniProt P05198); assay: Induction of EIF2alpha phosphorylation in human U87MG cells at 1 uM measured after 2 hrs by Western blot analysis; assay type: cell-based
Summary of the method: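 eIF2α phosphorylation in U87MG cells after 2 h with 1 µM PACMA31 or 20 µM analogues; tunicamycin 10 µg/mL as comparator. Lysates (Tris/NaCl/Triton/SDS, sonicated) quantified by BCA; 30 µg protein separated on 10% gels, blotted to PVDF, probed for phospho-eIF2α, detected by fluorescence.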

U-87 MG [5] = assay: Induction of endoplasmic reticulum stress in human U87MG cells assessed as increase in GRP78 expression at 1 uM measured after 24 hrs by Western blot analysis; assay type: functional, cell-based; conditions: U-87MG ATCC
Summary of the method: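 ER-stress immunoblot: 0.5 x 10^6 U87MG cells/well treated for 24 h with 20 µM analogues, 1 µM PACMA31 or DMSO; tunicamycin 10 µg/mL for 2 or 24 h as positive control. Lysis in Tris/NaCl/Triton/SDS buffer with sonication; 30 µg protein on 10% gels, transferred to PVDF, GRP78 probed, fluorescence imaging.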

[6] = target: Eukaryotic translation initiation factor 2 subunit 1 (Homo sapiens) (UniProt P05198); assay: Induction of EIF2alpha phosphorylation in human A172 cells at 1 uM measured after 2 hrs by Western blot analysis; assay type: cell-based
A 172 [7] = assay: Induction of endoplasmic reticulum stress in human A172 cells assessed as increase in GRP78 expression at 1 uM measured after 24 hrs by Western blot analysis; assay type: functional, cell-based
A 172 [8] = assay: Antimigratory activity against human A172 cells assessed as reduction in cell migration towards wound area measured after 24 hrs by Giemsa staining based microscopic analysis; assay type: functional
Summary of the method: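 A172 cells plated at 50,000 cells/well, incubated overnight at 37 °C, 5% CO2, then held 24 h in serum-free DMEM. A scratch was made, compounds were added, and cells grew 24 h until DMSO-control wells closed. Cells were Giemsa-stained and imaged at 10X.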

A 172 [9] = assay: Antimigratory activity against human A172 cells at 30 uM measured after 4 hrs by Giemsa staining based transwell migration assay; assay type: functional, cell-based
Summary of the method: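 A172 cells (1 x 10^5) were treated with compound and seeded into inserts with 8.0 μm PET membrane in serum-free medium. DMEM with 10% FBS was in the lower well; wells without FBS served as control. After 4 h, migrated cells were Giemsa-stained and imaged at 10X, 5 fields per well.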

[10] = target: 72 kDa type IV collagenase (Homo sapiens) (UniProt P08253); assay: Inhibition of MMP2 activity in human U87MG cells at 0.25 uM […] by gelatin zymographic method; assay type: cell-based
U-87 MG [11] = assay: Down regulation of cleaved MMP2 expression in human U87MG cells at 0.25 uM measured after 24 hrs by Western blot analysis; assay type: functional, cell-based; conditions: U-87MG ATCC
U-87 MG [12] = assay: Down regulation of MMP9 expression in human U87MG cells at 0.25 uM measured after 24 hrs by Western blot analysis; assay type: functional, cell-based; conditions: U-87MG ATCC
D54 cell line = assay: Inhibition of colony formation in 1 to 6 Gy-irradiated human D54 cells at 0.05 uM measured after 10 to 12 days by crystal violet staining based assay; assay type: functional, cell-based
Summary of the method: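 D54 cells irradiated at 0, 1, 2, 4 or 6 Gy and plated immediately at 200–1000 cells/well according to dose. Treated with DMSO, 0.05 μM PACMA31 or 1 μM compounds, grown 10–12 days, then colonies stained with 0.1% crystal violet.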

[13] = target: T1, Protein disulfide-isomerase; assay: Inhibition of recombinant human N-terminal His-tagged PDI expressed in Escherichia coli BL21 (DE3) pLysS at 100 uM measured after 1 hr by ANS dye based fluorescence spectra analysis
Summary of the method: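 ANS spectral scan: PDI incubated with 100 μM compounds or matching DMSO in TBS for 1 h at 37 °C. ANS then added and incubated 20 min at 25 °C in the dark. Fluorescence spectrum recorded with excitation 370 nm, emission 400–700 nm.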
Target sequence in this assay (P07237 18-508 limits assumed): as above

[14] = target: T1, Protein disulfide-isomerase; assay: Inhibition of recombinant human N-terminal His-tagged PDI expressed in Escherichia coli BL21 (DE3) pLysS assessed as reduction in enzyme-mediated bovine insulin aggregation at 40 uM measured after 1 hr in presence of 5 mM NAC
Summary of the method: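 Compounds pretreated with NAC for 30 min at 37 °C, then added to the insulin reductase assay at final 40 μM compound with 0, 1, 2 or 5 mM NAC. The assay uses 0.4 μM PDI preincubated 1 h at 37 °C, then DTT and bovine insulin, read at 620 nm, with % activity at 80 min.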
Target sequence in this assay (P07237 18-508 limits assumed): as above

[15] = Solubility of the compound in DMSO; assay type: physicochemical
U-87 MG [16] = assay: Cytotoxicity against human U87MG cells assessed as inhibition of cell growth measured after 72 hrs by MTT assay; assay type: functional, cell-based, U-87MG ATCC
Summary of the method: (§2)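 A172 and NU04 cells were seeded at 4000 cells/well and U87MG at 5000 cells/well, incubated overnight at 37 °C, 5% CO2, then exposed to compound or vehicle for 72 h. MTT (3 mg/mL) was added for 4 h, formazan was dissolved in DMSO, and absorbance was read at 570 nm. IC50 came from nonlinear regression; mean ± SD of at least three experiments.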

A 172 [17] = assay: Cytotoxicity against human A172 cells assessed as inhibition of cell growth measured after 72 hrs by MTT assay; assay type: functional, cell-based; summary of the method: as §2
[18] = Cytotoxicity against human NU04 cells assessed as inhibition of cell growth measured after 72 hrs by MTT assay; assay type: functional, cell-based; summary of the method: as §2
U-87 MG [19] = assay: Cytotoxicity against human U87MG cells assessed as inhibition of cell proliferation at <IC50 measured after 72 hrs by MTT assay relative to control; assay type: functional, U-87MG ATCC
U-87 MG [20] = assay: Inhibition of colony formation in human U87MG cells assessed as combination index at 1 to 30 uM measured after 24 hrs in presence of arsenic trioxide by crystal violet staining based assay; assay type: functional, U-87MG ATCC
[21] = target: Eukaryotic translation initiation factor 2 subunit 1 (Homo sapiens) (UniProt P05198); assay: Induction of EIF2alpha phosphorylation in human U87MG cells at 10 ug/ml measured after 2 hrs by Western blot analysis; assay type: cell-based
Summary of the method: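 U87MG cells (0.5 x 10^6 per well) exposed to tunicamycin at 10 µg/mL for 2 h. Cells lysed by sonication in Tris/NaCl/Triton X-100/SDS buffer, pH 7.4, and cleared at 13,500×g, 4 °C. Protein was measured by BCA, and 30 µg was run on 10% acrylamide gels and transferred to PVDF. Antibody signal was read by fluorescence imaging.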

[22] = target: Eukaryotic translation initiation factor 2 subunit 1 (Homo sapiens) (UniProt P05198); assay: Induction of EIF2alpha phosphorylation in human A172 cells at 10 ug/ml measured after 2 hrs by Western blot analysis; assay type: cell-based
[23] = system: Protein disulfide-isomerase (Homo sapiens), P07237 [H256A]; assay: Binding affinity to recombinant human N-terminal His-tagged PDI H256A mutant expressed in Escherichia coli BL21 (DE3) pLysS assessed as change in melting temperature at 100 uM by ROX dye based thermal shift assay; summary of the method: as §1
Protein disulfide-isomerase (Homo sapiens), P07237 [H256A], sequence (P07237 whole entry H256A): as the sequence (P07237 whole entry) above, with H256A counted along it

Eukaryotic translation initiation factor 2 subunit 1 (Homo sapiens), sequence (P05198 whole entry): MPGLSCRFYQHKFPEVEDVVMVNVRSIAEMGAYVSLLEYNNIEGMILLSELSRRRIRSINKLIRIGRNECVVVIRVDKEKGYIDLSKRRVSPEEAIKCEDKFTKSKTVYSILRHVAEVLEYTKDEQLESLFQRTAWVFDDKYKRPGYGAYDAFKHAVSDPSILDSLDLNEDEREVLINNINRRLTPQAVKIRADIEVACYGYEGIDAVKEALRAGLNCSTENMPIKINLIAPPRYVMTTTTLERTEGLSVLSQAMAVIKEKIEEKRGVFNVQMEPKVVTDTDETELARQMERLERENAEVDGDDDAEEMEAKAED
72 kDa type IV collagenase (Homo sapiens), sequence (P08253 110-660 limits assumed): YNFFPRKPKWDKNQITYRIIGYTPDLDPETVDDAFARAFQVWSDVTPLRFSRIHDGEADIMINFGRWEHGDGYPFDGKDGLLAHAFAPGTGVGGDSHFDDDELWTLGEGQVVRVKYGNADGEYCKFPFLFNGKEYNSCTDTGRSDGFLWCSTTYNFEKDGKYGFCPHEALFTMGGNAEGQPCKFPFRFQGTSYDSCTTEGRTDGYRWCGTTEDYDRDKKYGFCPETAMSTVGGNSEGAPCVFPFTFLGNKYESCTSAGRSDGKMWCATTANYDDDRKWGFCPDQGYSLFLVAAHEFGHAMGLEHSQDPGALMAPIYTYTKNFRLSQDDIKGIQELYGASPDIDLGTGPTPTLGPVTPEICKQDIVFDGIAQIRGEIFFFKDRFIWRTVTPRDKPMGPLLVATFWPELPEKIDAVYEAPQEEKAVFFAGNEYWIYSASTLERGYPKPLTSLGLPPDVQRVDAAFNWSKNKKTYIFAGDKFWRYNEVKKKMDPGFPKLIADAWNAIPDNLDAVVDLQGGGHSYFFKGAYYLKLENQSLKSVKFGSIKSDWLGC

SMILES: C#CC(=O)N(c1ccc(OC)cc1OC)C(C(=O)NCC(=O)OCC)c1cccs1 (centres undefined)
- IC50 [1]: 10.8 µM
- inhibition (U-87 MG [2]): Dose-dependent effect
- ΔTm [3]: 0.03 °C
- Activity [4]: inactive
- Activity (U-87 MG [5]): Active
- Activity [6]: inactive
- Activity (A 172 [7]): Active
- Activity (A 172 [8]): Dose-dependent effect
- Activity (A 172 [9]): Active
- inhibition [10]: Active
- Activity (U-87 MG [11]): Active
- Activity (U-87 MG [12]): Active
- inhibition (D54 cell line): inactive
- inhibition [13]: inactive
- inhibition [14]: inactive

SMILES: CCCCCCCCCCCCC/C=C/C(=O)N[C@H]1[C@H](O[C@H]2O[C@H](CO)[C@@H](O)[C@H](O)[C@H]2NC(C)=O)O[C@H](C[C@@H](O)[C@H]2O[C@@H](n3ccc(=O)[nH]c3=O)[C@H](O)[C@@H]2O)[C@H](O)[C@@H]1O
- Activity [21]: Active
- Activity [22]: Active

Second part, led by results:

- IC50 [1]: 1.05 µM
- solubility [15]: Insoluble
SMILES: N#Cc1cccc(/C=C/C(=O)c2ccc(S(=O)(=O)NC3CC3)cc2)c1
- IC50 (U-87 MG [16]; u-87mg atcc): Nd(Insoluble)
- IC50 (A 172 [17]; a 172): Nd(Insoluble)
- IC50 [18]: Nd(Insoluble)

- IC50 [1]: 1.23 µM
SMILES: CCN(CC)S(=O)(=O)c1ccc(C(=O)/C=C/c2cccc(C#N)c2)cc1
- IC50 (U-87 MG [16]; Homo sapiens, U-87 MG, 72 h, read-out: IC50): 17.7 µM
- IC50 (A 172 [17]; Homo sapiens, A 172, 72 h, read-out: IC50): 26.4 µM
- IC50 ([18]; Homo sapiens, 72 h, read-out: IC50): 19.9 µM
- inhibition (INH) (U-87 MG [19]): >50%
- CI (U-87 MG [20]): <1

- Activity [23]: inactive
SMILES: C[C@]12CC[C@@H]3c4ccc(O)cc4CC[C@H]3[C@@H]1CC[C@@H]2O
